Assay [1] is described as follows: Ratio of inhibition of cyclin dependant kinase 2-cyclin E to that of cyclin-dependent kinase 5. Put shortly: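 Selectivity is the cdk2/cyclin E IC50 divided by the cdk5/p25 IC50 (k2/k5). Both IC50s came from six-point triplicate dose–response curves in scintillation proximity assays run at the same final ATP concentration.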
The target in assay [2] is Cyclin-dependent kinase 5 (Homo sapiens, UniProt Q00535). As to the kind of experiment: Concentration required for inhibition of cyclin-dependent kinase 5 was measured by scintillation proximity assay. Summed up:
(§1)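 Kinase activity was read by scintillation proximity assay against cdk5/p25 and cdk2/cyclin E, with the same final ATP concentration in both assays. ATP Km was measured separately for each enzyme. Each IC50 came from a six-point dose–response curve run in triplicate.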
A general note: Scintillation proximity formats need no separation of bound from free tracer.

Assay [3] concerns the target T1, Cyclin-dependent kinase 2/cyclin E1 (Homo sapiens, UniProt P24941). As to the kind of experiment: Concentration required for inhibition of cyclin dependant kinase 2-cyclin E was measured by scintillation proximity assay. It is filed as protein-complex assay. Summed up: as §1
Assay [4] has as its target T1, Cyclin-dependent kinase 2/cyclin E1. As to the kind of experiment: Concentration required for 50% inhibition of cyclin dependant kinase 2-cyclin E was measured by scintillation proximity assay. In kind it is protein-complex assay. Summed up:
as §1

Sequence of Cyclin-dependent kinase 5 (Q00535 whole entry): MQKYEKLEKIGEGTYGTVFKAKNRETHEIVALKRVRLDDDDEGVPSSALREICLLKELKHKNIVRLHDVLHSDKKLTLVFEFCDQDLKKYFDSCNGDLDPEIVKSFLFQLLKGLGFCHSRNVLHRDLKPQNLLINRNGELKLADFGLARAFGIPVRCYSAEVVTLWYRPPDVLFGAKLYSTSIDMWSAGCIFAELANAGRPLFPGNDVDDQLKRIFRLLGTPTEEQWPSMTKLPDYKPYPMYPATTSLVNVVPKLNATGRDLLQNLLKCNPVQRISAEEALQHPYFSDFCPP

Usually IC50 stands for the point on the concentration scale where inhibition reaches its midpoint. Regarding `O=C(Nc1ncc(C2CCC2)s1)Nc1cccc2ccncc12`, in assay [1], the Ratio came to 11. Also, the figures for the IC50 in assay [2] and in assay [3] were 0.005 µM and 0.055 µM, respectively.

For `CC(C)c1cnc(NC(=O)C(=O)c2ccccc2)s1`, in assay [1], the Ratio came to 2.1. In addition, the values for the IC50 in assay [2] and in assay [4] were 4.58 µM and 9.77 µM, respectively.

For the molecule `O=C(Cc1ccccc1)Nc1ncc(-c2ccccc2)s1`, the Ratio in assay [1] came out at 1.3. The IC50 was determined as 1.57 µM in assay [2] and 2 µM in assay [3].

With `O=C(Nc1ccccc1)Nc1ncc(C2CCC2)s1`, the Ratio in assay [1] turned out to be 1.6. In addition, the IC50 in assay [2] stood at 0.183 µM; in assay [3], 0.29 µM.

As to `CCc1cnc(NC(=O)Cc2ccccc2)s1`, the Ratio in assay [1] amounted to 0.7. For the same molecule, the IC50 came to 0.621 µM in assay [2] and 0.412 µM in assay [4].

Regarding `O=C(Nc1ncc(C2CCC2)s1)Nc1cccc2ncccc12`, in assay [1], the Ratio worked out at 3.3. Also, the IC50 in assay [2] is 0.013 µM; in assay [3], 0.043 µM.

Turning to `O=C(Cc1ccccc1)Nc1ncc(Br)s1`, the Ratio in assay [1] came to 0.5. For the same molecule, the concentration for half-maximal inhibition (IC50) worked out at 0.9 µM in assay [2] and 0.48 µM in assay [3].

With `O=C(Cc1ccccc1)Nc1ncc(C2=CCCC2)s1`, the Ratio in assay [1] is 1. Moreover, the IC50 was 6.53 µM in assay [2] and 6.51 µM in assay [3].

With `O=C(Cc1cccc2cnccc12)Nc1ncc(C2CCC2)s1`, the Ratio in assay [1] worked out at 5.4. Also, the half-maximal inhibitory concentration (IC50) in assay [2] is 0.013 µM; in assay [3], 0.07 µM.

`O=C(Nc1ncc(C2CCC2)s1)Nc1cccc2cnccc12`: the Ratio in assay [1] amounted to 12. For the same molecule, the figures for the IC50 in assay [2] and in assay [3] were 0.008 µM and 0.096 µM, respectively.

Turning to `CSc1cnc(NC(=O)Cc2ccccc2)s1`, the Ratio in assay [1] turned out to be 1.2. The concentration for half-maximal inhibition (IC50) in assay [2] amounted to 0.091 µM; in assay [3] it was 0.105 µM.

In the case of `O=C(Cc1ccc2[nH]cnc2c1)Nc1ncc(C2CCC2)s1`, the Ratio in assay [1] was determined as 4.7. Further, the IC50 is 0.007 µM in assay [2] and 0.033 µM in assay [3].

In the case of `CC(C)C(=O)Nc1ncc(C(C)C)s1`, the Ratio in assay [1] came out at 1. Also, the IC50 in assay [2] was 0.321 µM; in assay [3] it was 0.318 µM.

In the case of `CC(=O)c1cnc(NC(=O)Cc2ccccc2)s1`, in assay [1], the Ratio amounted to 0.6. The IC50 in assay [2] came out at 7.67 µM; in assay [3], 4.6 µM.

With `CN(C)c1cnc(NC(=O)Cc2ccccc2)s1`, the Ratio in assay [1] was found to be 1.2. Besides, the IC50 in assay [2] was 3.99 µM; in assay [3], 4.81 µM.

On to `O=C(Nc1ncc(C2CCC2)s1)Nc1cccc2c[nH]nc12`, for which the Ratio in assay [1] was found to be 3.4. The 50% inhibitory concentration (IC50) worked out at 0.19 µM in assay [2] and 0.65 µM in assay [3].

As to `O=C(Cc1c[nH]c2ccccc12)Nc1ncc(C2CCC2)s1`, the Ratio in assay [1] was found to be 2.5. Besides, the IC50 stood at 0.016 µM in assay [2] and 0.04 µM in assay [3].

On to `CC(C)c1cnc(NC(=O)Oc2ccccc2)s1`, for which the Ratio in assay [1] turned out to be 0.6. For the same molecule, the IC50 in assay [2] came to 1.6 µM; in assay [4] it was 0.98 µM.

Consider `O=C(Cc1ccccc1)Nc1ncc(C2CCCCC2)s1`, for which the Ratio in assay [1] turned out to be 2.6. Also, the half-maximal inhibitory concentration (IC50) in assay [2] stood at 0.39 µM; in assay [3], 0.997 µM.

Turning to `O=C(Cc1ccccc1)Nc1ncc(C2CCCC2)s1`, the Ratio in assay [1] was found to be 2.4. The IC50 stood at 0.064 µM in assay [2] and 0.155 µM in assay [3].

Turning to `CC(C)c1cnc(NC(=O)Cc2ccccc2)s1`, the Ratio in assay [1] came out at 1.5. In addition, the IC50 in assay [2] stood at 0.064 µM; in assay [4] it was 0.098 µM.

In the case of `CC(C)c1cnc(NC(=O)Nc2ccccc2)s1`, the Ratio in assay [1] turned out to be 2.6. Further, the half-maximal inhibitory concentration (IC50) in assay [2] was found to be 0.102 µM; in assay [4] it was 0.265 µM.

In the case of `O=C(Nc1ncc(C2CCC2)s1)Nc1cccc2[nH]nnc12`, in assay [1], the Ratio was found to be 2.6.

Regarding `CCCCCc1cnc(NC(=O)Cc2ccccc2)s1`, in assay [1], the Ratio was 1.2. The figures for the IC50 in assay [2] and in assay [3] were 3.27 µM and 4.12 µM, respectively.

In the case of `Cc1cc2ncn(CC(=O)Nc3ncc(C4CCC4)s3)c2cc1C`, the Ratio in assay [1] is 2.2. The IC50 in assay [2] amounted to 0.013 µM; in assay [3] it was 0.026 µM.

Take `O=C(Nc1ccc2ncccc2c1)Nc1ncc(C2CCC2)s1`: the Ratio in assay [1] was found to be 3.8. The values for the IC50 in assay [2] and in assay [3] were 0.044 µM and 0.167 µM, respectively.

Take `Cc1nc2ccc(CC(=O)Nc3ncc(C4CCC4)s3)cc2s1`: the Ratio in assay [1] was found to be 1.3. In addition, the values for the IC50 in assay [2] and in assay [3] were 0.012 µM and 0.016 µM, respectively.

Take `O=C(Nc1ncc(C2CCC2)s1)Nc1cccc2nn[nH]c12`: the IC50 in assay [2] stood at 0.041 µM; in assay [3], 0.106 µM.

For `O=C(Nc1ccc2cnccc2c1)Nc1ncc(C2CCC2)s1`, in assay [1], the Ratio came out at 4. Moreover, the IC50 in assay [2] was found to be 0.044 µM; in assay [3] it was 0.176 µM.

Turning to `O=C(Cn1ccc2ccccc21)Nc1ncc(C2CCC2)s1`, the Ratio in assay [1] worked out at 2.1. In addition, the values for the IC50 in assay [2] and in assay [3] were 0.048 µM and 0.1 µM, respectively.

Regarding `CC(C)c1cnc(NC(=O)c2ccccc2)s1`, in assay [1], the Ratio amounted to 0.9. For the same molecule, the IC50 in assay [2] worked out at 1.15 µM; in assay [4], 1.02 µM.

With `O=C(Cc1ccc2ncccc2c1)Nc1ncc(C2CCC2)s1`, the Ratio in assay [1] came out at 2.6. Moreover, the IC50 was determined as 0.01 µM in assay [2] and 0.026 µM in assay [3].

Regarding `O=C(Cc1ccccc1)Nc1ncc(C2CCC2)s1`, in assay [1], the Ratio stood at 3. The 50% inhibitory concentration (IC50) worked out at 0.025 µM in assay [2] and 0.074 µM in assay [3].

The values are drawn from ChEMBL document CHEMBL1138018, “Discovery and SAR of 2-aminothiazole inhibitors of cyclin-dependent kinase 5/p25 as a potential treatment for Alzheimer's disease” (Bioorg Med Chem Lett, 2004).
